Tests used:
[1] = biological target: T1, Proteasome Macropain subunit MB1 (Homo sapiens, UniProt P28074); assay: Inhibition of human 20S proteasome chymotryptic-like activity using Suc-LLVY-AMC as substrate measured for 30 mins by fluorescence assay
T1 sequence (P28074 whole entry): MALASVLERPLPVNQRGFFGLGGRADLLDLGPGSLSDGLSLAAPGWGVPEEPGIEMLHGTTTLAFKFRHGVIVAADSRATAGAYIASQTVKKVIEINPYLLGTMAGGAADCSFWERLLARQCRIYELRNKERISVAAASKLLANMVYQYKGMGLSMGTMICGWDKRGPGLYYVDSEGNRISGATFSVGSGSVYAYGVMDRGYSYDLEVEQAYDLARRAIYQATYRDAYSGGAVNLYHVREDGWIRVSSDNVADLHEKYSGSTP
Summary of the method: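 Purified human 20S proteasome (1 nM) in 50 mM Tris-HCl pH 7.5 with 0.03% SDS and 50 μM fluorogenic substrate (Suc-LLVY-AMC for CT-L, Z-ARR-AMC for T-L, Z-LLE-AMC for casp-L), 37 °C. Maximum fluorescence increase per minute gave specific activity; IC50 taken from the linear portion of the curves.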

[2] = biological target: T1, Proteasome Macropain subunit MB1; assay: Inhibition of human 20S proteasome chymotryptic-like activity using Suc-LLVY-AMC as substrate assessed as fluorescence quinching control by fluorescence assay
[3] = Inhibition of human 20s proteasome in human TNFalpa stimulated NF-kappaB-luc expressing HeLa cells assessed as suppression of NF-kappaB mediated gene expression preincubated for 30 min followed by TNFalpha stimulation measured after 8 hrs by steady-Glo luciferase assay; assay type: cell-based
Summary of the method: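 HeLa NF-κB-luc cells were seeded in DMEM with 5% FBS and hygromycin B. After 24 h the medium was swapped for serum-free DMEM with antibiotics. Cells were pretreated 30 min at 37 °C, 5% CO2 with compound (final 50, 25, 12.5, 6.25, 3.13, 1.56 μM), vehicle 1% DMSO, or 50 μM MG-132 as positive control. TNF-α (25 ng/mL final) was then added for 8 h. Firefly luciferase was read by Steady-Glo, normalized to TNF-α stimulation. Average of 2 independent experiments.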

| Compound | IC50 [1] [µM] | IC50 [2] [µM] | IC50 [3] [µM] |
| --- | --- | --- | --- |
| Cc1ccc2ccccc2n1 [QUINALDINE] | > 25 |  |  |
| Cc1nc2ccc(Cl)cc2cc1C1=CCCCC1 | > 25 |  |  |
| c1ccc(-c2cnc3ccccc3c2)cc1 | > 25 |  |  |
| CN(C)c1ccc2nc(-c3ccccc3)c(-c3ccccc3)cc2c1 | > 25 | 2.3 |  |
| Cc1cc(C)c2cc(C3=CCCCC3)c(C)nc2c1 |  |  | 12.1 |
| Cc1cc(C)c2cc(-c3ccccc3)c(-c3ccccc3)nc2c1 | > 25 |  |  |
| CCCCc1ccc2cc(N(C)C)ccc2n1 | > 25 |  |  |
| Cc1cnc2ccccc2c1 | > 25 |  |  |
| C=C(C)c1cc2c(C)cc(C)cc2nc1CC | > 25 |  |  |
| Cc1nc2ccccc2cc1C1=CCCCC1 | > 25 |  |  |
| CN(C)c1ccc2ncc(C(C)(C)C)cc2c1 | > 25 |  |  |
| Cc1nc2cc(Br)cc(Br)c2cc1C1=CCCCC1 | > 25 |  |  |
| Cc1nc2ccc(N3CCOCC3)cc2cc1C1=CCCCC1 | 9.1 |  |  |
| COc1ccc2nc(C)c(C3=CCCCC3)cc2c1 | > 25 |  |  |
| Cc1nc2ccc(F)cc2cc1C1=CCCCC1 | > 25 |  |  |
| Cc1nc2ccc(N3CCCCC3)cc2cc1C1=CCCCC1 | 5.4 |  |  |
| Cc1nc2ccc(C(C)C)cc2cc1-c1ccccc1 | > 25 |  |  |
| Cc1nc2cc(Cl)cc(Cl)c2cc1C1=CCCCC1 | > 25 |  |  |
| Cc1nc2ccc(Br)cc2cc1-c1ccccc1 | > 25 |  |  |

Reference: ChEMBL document CHEMBL3804753, “Substituted quinolines as noncovalent proteasome inhibitors” (Bioorg Med Chem, 2016)
